Test results as given in ChEMBL document CHEMBL5058577, “EUbOPEN Chemogenomics Library 2 (Multiplex)” (2022).

System: Fibroblast
Assay: Multiplex assay against human fibroblast
Type: toxicity, cell-based
Outline: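 Cells stained live at seeding with Hoechst33342, BioTracker Green Microtubule Cytoskeleton Dye, MitoTracker Red and Annexin V Alexa Fluor 680 were imaged on a CQ1 microscope at 37°C and 5% CO2 after compound addition. Their classification by CellPathfinder machine-learning gating ran from Hoechst high-intensity objects versus normal cells, to healthy, pyknosed or fragmented nuclei among normal cells, to mitotic or apoptotic among pyknosed cells. Tubulin, mitochondrial-mass and membrane-permeability phenotypes are per cents of healthy-nucleus cells.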

[1] = 12 h, 1 µM, compound concentration 1 uM, replicate 1
[2] = 12 h, 1 µM, compound concentration 1 uM, replicate 2
[3] = 12 h, 10 µM, compound concentration 10 uM, replicate 1
[4] = 12 h, 10 µM, compound concentration 10 uM, replicate 2
[5] = 24 h, 1 µM, compound concentration 1 uM, replicate 1
[6] = 24 h, 1 µM, compound concentration 1 uM, replicate 2
[7] = 24 h, 10 µM, compound concentration 10 uM, replicate 1
[8] = 24 h, 10 µM, compound concentration 10 uM, replicate 2
[9] = 48 h, 1 µM, compound concentration 1 uM, replicate 1
[10] = 48 h, 1 µM, compound concentration 1 uM, replicate 2
[11] = 48 h, 10 µM, compound concentration 10 uM, replicate 1
[12] = 48 h, 10 µM, compound concentration 10 uM, replicate 2

COCCn1c(C)c(C)s/c1=N\C(=O)C1C(C)(C)C1(C)C
Population Apoptotic (%) [1]: 43% | Population Fragmented Nuclei (%) [1]: 18% | Population Healthy Nuclei (%) [1]: 69% | Population Hoechst High Intensity Objects (%) [1]: 0% | Population Membrane Permeable-Phenotype (%) [1]: 0% | Population Mitochondria Different-Phenotype (%) [1]: 7% | Population Mitotic Cells (%) [1]: 56% | Population Normal (%) [1]: 99% | Population Pyknosed Nuclei (%) [1]: 11% | Population Tubulin-Different-Phenotype (%) [1]: 34% | Total Cell Count [1]: 136 | Population Apoptotic (%) [2]: 40% | Population Fragmented Nuclei (%) [2]: 22% | Population Healthy Nuclei (%) [2]: 57% | Population Hoechst High Intensity Objects (%) [2]: 4% | Population Membrane Permeable-Phenotype (%) [2]: 1% | Population Mitochondria Different-Phenotype (%) [2]: 5% | Population Mitotic Cells (%) [2]: 60% | Population Normal (%) [2]: 95% | Population Pyknosed Nuclei (%) [2]: 19% | Population Tubulin-Different-Phenotype (%) [2]: 32% | Total Cell Count [2]: 133 | Population Apoptotic (%) [3]: 64% | Population Fragmented Nuclei (%) [3]: 19% | Population Healthy Nuclei (%) [3]: 59% | Population Hoechst High Intensity Objects (%) [3]: 2% | Population Membrane Permeable-Phenotype (%) [3]: 1% | Population Mitochondria Different-Phenotype (%) [3]: 14% | Population Mitotic Cells (%) [3]: 35% | Population Normal (%) [3]: 97% | Population Pyknosed Nuclei (%) [3]: 20% | Population Tubulin-Different-Phenotype (%) [3]: 56% | Total Cell Count [3]: 167 | Population Apoptotic (%) [4]: 37% | Population Fragmented Nuclei (%) [4]: 38% | Population Healthy Nuclei (%) [4]: 40% | Population Hoechst High Intensity Objects (%) [4]: 6% | Population Membrane Permeable-Phenotype (%) [4]: 13% | Population Mitochondria Different-Phenotype (%) [4]: 8% | Population Mitotic Cells (%) [4]: 62% | Population Normal (%) [4]: 93% | Population Pyknosed Nuclei (%) [4]: 21% | Population Tubulin-Different-Phenotype (%) [4]: 64% | Total Cell Count [4]: 120 | Population Apoptotic (%) [5]: 64% | Population Fragmented Nuclei (%) [5]: 15% | Population Healthy Nuclei (%) [5]: 72% | Population Hoechst High Intensity Objects (%) [5]: 2% | Population Membrane Permeable-Phenotype (%) [5]: 1% | Population Mitochondria Different-Phenotype (%) [5]: 5% | Population Mitotic Cells (%) [5]: 35% | Population Normal (%) [5]: 97% | Population Pyknosed Nuclei (%) [5]: 11% | Population Tubulin-Different-Phenotype (%) [5]: 38% | Total Cell Count [5]: 122 | Population Apoptotic (%) [6]: 54% | Population Fragmented Nuclei (%) [6]: 28% | Population Healthy Nuclei (%) [6]: 54% | Population Hoechst High Intensity Objects (%) [6]: 3% | Population Membrane Permeable-Phenotype (%) [6]: 5% | Population Mitotic Cells (%) [6]: 45% | Population Normal (%) [6]: 96% | Population Pyknosed Nuclei (%) [6]: 17% | Population Tubulin-Different-Phenotype (%) [6]: 37% | Total Cell Count [6]: 132 | Population Apoptotic (%) [7]: 68% | Population Fragmented Nuclei (%) [7]: 20% | Population Healthy Nuclei (%) [7]: 59% | Population Hoechst High Intensity Objects (%) [7]: 4% | Population Membrane Permeable-Phenotype (%) [7]: 0% | Population Mitochondria Different-Phenotype (%) [7]: 15% | Population Mitotic Cells (%) [7]: 31% | Population Normal (%) [7]: 95% | Population Pyknosed Nuclei (%) [7]: 19% | Population Tubulin-Different-Phenotype (%) [7]: 61% | Total Cell Count [7]: 154 | Population Apoptotic (%) [8]: 33% | Population Fragmented Nuclei (%) [8]: 40% | Population Healthy Nuclei (%) [8]: 36% | Population Hoechst High Intensity Objects (%) [8]: 3% | Population Membrane Permeable-Phenotype (%) [8]: 11% | Population Mitochondria Different-Phenotype (%) [8]: 19% | Population Mitotic Cells (%) [8]: 66% | Population Normal (%) [8]: 96% | Population Pyknosed Nuclei (%) [8]: 23% | Population Tubulin-Different-Phenotype (%) [8]: 66% | Total Cell Count [8]: 120 | Population Apoptotic (%) [9]: 60% | Population Fragmented Nuclei (%) [9]: 23% | Population Healthy Nuclei (%) [9]: 63% | Population Hoechst High Intensity Objects (%) [9]: 4% | Population Membrane Permeable-Phenotype (%) [9]: 0% | Population Mitochondria Different-Phenotype (%) [9]: 4% | Population Mitotic Cells (%) [9]: 40% | Population Normal (%) [9]: 95% | Population Pyknosed Nuclei (%) [9]: 12% | Population Tubulin-Different-Phenotype (%) [9]: 43% | Total Cell Count [9]: 123 | Population Fragmented Nuclei (%) [10]: 31% | Population Healthy Nuclei (%) [10]: 56% | Population Hoechst High Intensity Objects (%) [10]: 7% | Population Membrane Permeable-Phenotype (%) [10]: 2% | Population Normal (%) [10]: 92% | Population Pyknosed Nuclei (%) [10]: 11% | Population Tubulin-Different-Phenotype (%) [10]: 45% | Total Cell Count [10]: 140 | Population Apoptotic (%) [11]: 75% | Population Fragmented Nuclei (%) [11]: 23% | Population Healthy Nuclei (%) [11]: 56% | Population Hoechst High Intensity Objects (%) [11]: 7% | Population Membrane Permeable-Phenotype (%) [11]: 0% | Population Mitochondria Different-Phenotype (%) [11]: 22% | Population Mitotic Cells (%) [11]: 25% | Population Normal (%) [11]: 92% | Population Pyknosed Nuclei (%) [11]: 20% | Population Tubulin-Different-Phenotype (%) [11]: 67% | Total Cell Count [11]: 151 | Population Apoptotic (%) [12]: 58% | Population Fragmented Nuclei (%) [12]: 49% | Population Healthy Nuclei (%) [12]: 34% | Population Hoechst High Intensity Objects (%) [12]: 8% | Population Membrane Permeable-Phenotype (%) [12]: 14% | Population Mitochondria Different-Phenotype (%) [12]: 11% | Population Mitotic Cells (%) [12]: 41% | Population Normal (%) [12]: 91% | Population Pyknosed Nuclei (%) [12]: 16% | Population Tubulin-Different-Phenotype (%) [12]: 65% | Total Cell Count [12]: 111
